Calls of active or inactive are those of the source. The calls are words filed in the database; no cut-off is given here.
Test system: Trypanosoma brucei rhodesiense
Experiment: Antitrypanosomal activity against Trypanosoma brucei rhodesiense STIB900
Assay type: functional, organism-based
Details: not given
`N=C(N)c1cccc(OCc2ccccc2COc2cccc(C(=N)N)c2)c1` showed an IC50 of 0.14 µM.
For `N=C(N)c1ccc(COc2ccc3cc(OCc4ccc(C(=N)N)cc4)ccc3c2)cc1`, the IC50 was 2.36 µM.
Compound `CONC(=N)c1ccc(OCc2cccc(COc3ccc(C(=N)NOC)cc3)c2)cc1` has an IC50 of 30.4 µM.
With `N=C(NO)c1ccc(OCc2cccc(COc3ccc(C(=N)NO)cc3)c2)cc1` the IC50 was over 62.6 µM.
`N=C(N)c1cccc(OCc2ccc(COc3cccc(C(=N)N)c3)cc2)c1` gave an IC50 of 0.0778 µM.
`CC(C)NC(=N)c1ccc(OCc2ccc(COc3ccc(C(=N)NC(C)C)cc3)cc2)cc1` showed an IC50 of 0.0748 µM.

Test system: not listed separately
Experiment: Selectivity index, ratio of IC50 for rat L6 cells to IC50 for Trypanosoma brucei rhodesiense STIB900
Assay type: toxicity, cell-based
Details: read-out: Ratio IC50
`N=C(N)c1cccc(OCc2ccccc2COc2cccc(C(=N)N)c2)c1` showed a selectivity ratio of 602.
`CONC(=N)c1ccc(OCc2cccc(COc3ccc(C(=N)NOC)cc3)c2)cc1` showed a selectivity ratio of over 1.11.
`N=C(NO)c1ccc(OCc2cccc(COc3ccc(C(=N)NO)cc3)c2)cc1` gave a selectivity ratio of under 0.104.
Work on `N=C(N)c1cccc(OCc2ccc(COc3cccc(C(=N)N)c3)cc2)c1` yielded a selectivity ratio of 103.
Work on `CC(C)NC(=N)c1ccc(OCc2ccc(COc3ccc(C(=N)NC(C)C)cc3)cc2)cc1` yielded a selectivity ratio of over 2230.

Test system: Plasmodium falciparum
Experiment: Antimalarial activity against chloroquine-resistant Plasmodium falciparum K1
Assay type: functional, organism-based
Details: not given
`N=C(N)c1cccc(OCc2ccccc2COc2cccc(C(=N)N)c2)c1` showed an IC50 of 0.109 µM.
Compound `CONC(=N)c1ccc(OCc2cccc(COc3ccc(C(=N)NOC)cc3)c2)cc1` has an IC50 of over 9.72 µM.
Work on `N=C(NO)c1ccc(OCc2cccc(COc3ccc(C(=N)NO)cc3)c2)cc1` yielded an IC50 of over 10.4 µM.
`N=C(N)c1cccc(OCc2ccc(COc3cccc(C(=N)N)c3)cc2)c1` gave an IC50 of 0.0677 µM.
Compound `CC(C)NC(=N)c1ccc(OCc2ccc(COc3ccc(C(=N)NC(C)C)cc3)cc2)cc1` has an IC50 of 0.017 µM.

Test system: not listed separately
Experiment: Selectivity index, ratio of IC50 for rat L6 cells to IC50 for chloroquine-resistant Plasmodium falciparum K1
Assay type: toxicity, cell-based
Details: read-out: Ratio IC50
For `N=C(N)c1cccc(OCc2ccccc2COc2cccc(C(=N)N)c2)c1`, the selectivity ratio was 775.
In the case of `CONC(=N)c1ccc(OCc2cccc(COc3ccc(C(=N)NOC)cc3)c2)cc1`, the selectivity ratio is reported as over 3.46.
Work on `N=C(NO)c1ccc(OCc2cccc(COc3ccc(C(=N)NO)cc3)c2)cc1` yielded a selectivity ratio of under 0.628.
In the case of `N=C(N)c1cccc(OCc2ccc(COc3cccc(C(=N)N)c3)cc2)c1`, the selectivity ratio is reported as 119.
For `CC(C)NC(=N)c1ccc(OCc2ccc(COc3ccc(C(=N)NC(C)C)cc3)cc2)cc1`, the selectivity ratio was over 9820.

Test system: Leishmania donovani
Experiment: Antileishmanial activity against Leishmania donovani MHOM/SD/62/1S-CL2D amastigotes
Assay type: functional, organism-based
Details: not given
How it was run: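 IC50 taken as the average of duplicate determinations against L. donovani.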
With `N=C(N)c1cccc(OCc2ccccc2COc2cccc(C(=N)N)c2)c1` the IC50 was 5.5 µM.
Work on `N=C(N)c1ccc(COc2ccc3cc(OCc4ccc(C(=N)N)cc4)ccc3c2)cc1` yielded an IC50 of 7.12 µM.
With `CONC(=N)c1ccc(OCc2cccc(COc3ccc(C(=N)NOC)cc3)c2)cc1` the IC50 was over 100 µM.
With `N=C(NO)c1ccc(OCc2cccc(COc3ccc(C(=N)NO)cc3)c2)cc1` the IC50 was over 100 µM.
With `N=C(N)c1cccc(OCc2ccc(COc3cccc(C(=N)N)c3)cc2)c1` the IC50 was over 200 µM.
With `CC(C)NC(=N)c1ccc(OCc2ccc(COc3ccc(C(=N)NC(C)C)cc3)cc2)cc1` the IC50 was 7.99 µM.

Test system: not listed separately
Experiment: Selectivity index, ratio of IC50 for rat L6 cells to IC50 for Leishmania donovani MHOM/SD/62/1S-CL2D amastigotes
Assay type: toxicity, cell-based
Details: read-out: Ratio IC50
`N=C(N)c1cccc(OCc2ccccc2COc2cccc(C(=N)N)c2)c1` showed a selectivity ratio of 15.4.
`CONC(=N)c1ccc(OCc2cccc(COc3ccc(C(=N)NOC)cc3)c2)cc1` gave a selectivity ratio of under 0.336.
Compound `N=C(NO)c1ccc(OCc2cccc(COc3ccc(C(=N)NO)cc3)c2)cc1` has a selectivity ratio of under 0.0653.
`N=C(N)c1cccc(OCc2ccc(COc3cccc(C(=N)N)c3)cc2)c1` showed a selectivity ratio of under 0.0401.
In the case of `CC(C)NC(=N)c1ccc(OCc2ccc(COc3ccc(C(=N)NC(C)C)cc3)cc2)cc1`, the selectivity ratio is reported as over 20.9.

Test system: L6
Experiment: Cytotoxicity against rat L6 cells
Assay type: cell-based
Details: not given
How it was run: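 Rat L6 myoblasts served as the cytotoxicity measure. IC50 is the average of duplicate determinations.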
`N=C(N)c1cccc(OCc2ccccc2COc2cccc(C(=N)N)c2)c1` showed an IC50 of 84.6 µM.
Compound `N=C(N)c1ccc(COc2ccc3cc(OCc4ccc(C(=N)N)cc4)ccc3c2)cc1` has an IC50 of 19.3 µM.
`CONC(=N)c1ccc(OCc2cccc(COc3ccc(C(=N)NOC)cc3)c2)cc1` gave an IC50 of over 33.6 µM.
In the case of `N=C(NO)c1ccc(OCc2cccc(COc3ccc(C(=N)NO)cc3)c2)cc1`, the IC50 is reported as 6.53 µM.
In the case of `N=C(N)c1cccc(OCc2ccc(COc3cccc(C(=N)N)c3)cc2)c1`, the IC50 is reported as 8.02 µM.
`CC(C)NC(=N)c1ccc(OCc2ccc(COc3ccc(C(=N)NC(C)C)cc3)cc2)cc1` showed an IC50 of over 167 µM.

Test system: Trypanosoma brucei rhodesiense
Experiment: Antitrypanosomal activity against Trypanosoma brucei rhodesiense STIB900 infected NMRI mouse assessed as infection cure rate at 5 mg/kg, ip dosed for 4 days
Assay type: functional, organism-based
Design: dose 5 mg/kg
Details: not given
How it was run: (§1)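 Mice infected with T. b. rhodesiense STIB900 were dosed intraperitoneally once daily for 4 days. Outcome was scored as cured/infected animals out of groups of four, plus mean survival days post infection for mice showing parasitemia relapse.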
With `CC(C)NC(=N)c1ccc(OCc2ccc(COc3ccc(C(=N)NC(C)C)cc3)cc2)cc1` the Activity was “inactive”.

Test system: Trypanosoma brucei rhodesiense
Experiment: Antitrypanosomal activity against Trypanosoma brucei rhodesiense STIB900 infected NMRI mouse assessed as infection cure rate at 20 mg/kg, ip dosed for 4 days
Assay type: functional, organism-based
Design: dose 20 mg/kg
Details: not given
How it was run: as §1
For `N=C(N)c1cccc(OCc2ccc(COc3cccc(C(=N)N)c3)cc2)c1`, the Activity was “inactive”.

Test system: Trypanosoma brucei rhodesiense
Experiment: Antitrypanosomal activity against Trypanosoma brucei rhodesiense STIB900 infected NMRI mouse assessed as infection cure rate at 100 mg/kg, po dosed for 4 days
Assay type: functional, organism-based
Design: dose 100 mg/kg
Details: not given
How it was run: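 Mice infected with T. b. rhodesiense STIB900 received oral doses once daily for 4 days. Cure was scored as cured/infected animals, with mean survival days post infection for relapsing mice.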
In the case of `CONC(=N)c1ccc(OCc2cccc(COc3ccc(C(=N)NOC)cc3)c2)cc1`, the Activity is reported as “inactive”.

Test system: Trypanosoma brucei rhodesiense
Experiment: Antitrypanosomal activity against Trypanosoma brucei rhodesiense STIB900 infected NMRI mouse assessed mean survival time at 10 mg/kg, ip dosed for 4 days
Assay type: functional
Details: route intraperitoneal
For `N=C(N)c1cccc(OCc2ccccc2COc2cccc(C(=N)N)c2)c1`, the Survival was over 27.3 days.

Test system: Trypanosoma brucei rhodesiense
Experiment: Antitrypanosomal activity against Trypanosoma brucei rhodesiense STIB900 infected NMRI mouse assessed mean survival time at 5 mg/kg, ip dosed for 4 days
Assay type: functional
Details: route intraperitoneal
With `CC(C)NC(=N)c1ccc(OCc2ccc(COc3ccc(C(=N)NC(C)C)cc3)cc2)cc1` the Survival was 17 days.

Test system: Trypanosoma brucei rhodesiense
Experiment: Antitrypanosomal activity against Trypanosoma brucei rhodesiense STIB900 infected NMRI mouse assessed mean survival time at 20 mg/kg, ip dosed for 4 days
Assay type: functional
Details: route intraperitoneal
Work on `N=C(N)c1cccc(OCc2ccc(COc3cccc(C(=N)N)c3)cc2)c1` yielded a Survival of 19.5 days.

Test system: Trypanosoma brucei rhodesiense
Experiment: Antitrypanosomal activity against Trypanosoma brucei rhodesiense STIB900 infected NMRI mouse assessed mean survival time at 100 mg/kg, po dosed for 4 days
Assay type: functional
Details: not given
Work on `CONC(=N)c1ccc(OCc2cccc(COc3ccc(C(=N)NOC)cc3)c2)cc1` yielded a Survival of 6 days.
`N=C(NO)c1ccc(OCc2cccc(COc3ccc(C(=N)NO)cc3)c2)cc1` gave a Survival of over 38.3 days.

Test system: Mus musculus
Experiment: Toxicity in ip dosed NMRI mouse infected with Trypanosoma brucei rhodesiense STIB900
Assay type: organism-based
Details: in vivo
In the case of `N=C(N)c1cccc(OCc2ccccc2COc2cccc(C(=N)N)c2)c1`, the Activity is reported as “Toxic”.
With `CC(C)NC(=N)c1ccc(OCc2ccc(COc3ccc(C(=N)NC(C)C)cc3)cc2)cc1` the Activity was “Toxic”.

Source: ChEMBL document CHEMBL1153610, “Synthesis and antiprotozoal activities of dicationic bis(phenoxymethyl)benzenes, bis(phenoxymethyl)naphthalenes, and bis(benzyloxy)naphthalenes” (Eur J Med Chem, 2009)
